Paper PMC9732819 (ACS Chemical Neuroscience, 2022)

What was measured:
[1] = arterial blood and radiometabolite analysis in nonhuman primates; assay type: in vivo, rhesus macaques
Summary of the method: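 Rhesus macaques were sedated with ketamine/xylazine IM and kept on isoflurane. Arterial blood was sampled manually via a posterior tibial catheter throughout PET to measure whole-blood and plasma radioactivity. Plasma from 3–120 min was filtered through a 10K filter (21 000 rcf, 8 °C, 15 min) and run on C18 radioHPLC in pH 12 phosphate/NaOH:MeCN 96:4 to obtain the parent fraction. Plasma-free fraction was measured in triplicate.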

[2] = tested on: voltage-gated K^+ channels; assay: Guo graphical comparison of regional VT between tracers in nonhuman primates; assay type: in vivo, rhesus macaques; conditions: for slope of VT correlation plot (Guo method; in vivo affinity ratio): both monkeys combined
Summary of the method: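 Per animal, regional VT of the test tracer (mean of two baseline scans) was regressed against regional VT of each reference 4-aminopyridine tracer. Linearity indicated a shared target, the y-intercept sign indicated relative signal-to-noise, and the slope with measured plasma-free fractions gave the in vivo affinity ratio. Pearson r was used, with Fisher-transformation t-distribution p-values for the regression and intercept.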

[3] = tested on: voltage-gated K^+ channels; assay: dynamic brain PET imaging and pharmacokinetic modeling in nonhuman primates; assay type: in vivo, rhesus macaques
Summary of the method: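 Two male rhesus macaques (10 and 14 years; one with a prior craniotomy injury) each had two baseline scans. Tracer (291.5–330.1 MBq; 90.3–247.5 GBq/μmol) was infused over 3 min into the saphenous vein, followed by a saline flush, with 180 min list-mode PET/CT under isoflurane. Ten regional TACs were taken in MRI-template space. 1T and 2T models with metabolite-corrected input gave K1 and VT (AIC comparison), with Logan and MA1 also tested.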

[4] = tested on: voltage-gated K^+ channels; assay: PET imaging and ex vivo γ counting of brain and blood in healthy rats; parameters: species or system Sprague Dawley rats
Summary of the method: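 Six–eight-week-old male and female Sprague Dawley rats received ~14.8 MBq tracer by tail vein, alone or with 5 mg/kg cold test compound (5–10 mg/kg in the ex vivo legend), in saline containing ≤10% […]. Rats underwent 60 min PET/CT under 2% isoflurane. Blood (cardiac puncture) and brain were then collected, weighed and γ-counted to give SUV ratios. Imaging used 4 rats; γ-counting used 15. Data are mean ± SD.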

potassium channel = conditions: read-out: in vitro IC50; electrophysiology; cited from earlier work

Structure (SMILES) | fraction unbound ([1]; male, rhesus monkey, arterial plasma) | time for WB to PL ratio to reach a plateau ([1]; monkey arterial blood) [min] | activity attributable to parent tracer in plasma (radioHPLC) ([1]; monkey arterial plasma, after 90 min) [%] | WB to PL radioactivity concentration ratio ([1]; monkey, 1 min postinjection, across all studies) | slope of VT correlation plot (Guo method; in vivo affinity ratio) ([2]; vs [^11C]3MeO4AP, p < 0.0001) | intercept of Guo plot (relative specific binding) ([2]; vs [^11C]3MeO4AP, p = 0.31) | slope of VT correlation plot (Guo method; in vivo affinity ratio) ([2]; vs [^18F]3F4AP, p = 0.0001) | intercept of Guo plot (relative specific binding) ([2]; vs [^18F]3F4AP, p = 0.91) | visibility of minor focal brain lesion on PET images ([3]; monkey 2 (M2), craniotomy site) | whole brain SUV ([3]; monkey brain, 3 min) | K1 (rate constant for transfer from plasma to brain tissue) ([3]; monkey whole brain, 1T2k1v model) [mL/min/cc] | total volume of distribution (VT) ([3]; striatum, monkey 1, 1T2k1v) [mL/cc] | total volume of distribution (VT) ([3]; striatum, monkey 2, 1T2k1v) [mL/cc] | total volume of distribution (VT) ([3]; white matter, monkey 1, 1T2k1v) [mL/cc] | total volume of distribution (VT) ([3]; white matter, monkey 2, 1T2k1v) [mL/cc] | increase of whole brain to blood SUVR, coinjection group vs baseline group ([4]; 60 min, p = 0.017) [%] | time of peak radioactivity in the brain ([4]; PET brain time-activity curve) [min] | IC50 (potassium channel) [µM]
[11CH3]c1cnccc1N [[^11C]3Me4AP, 3-[^11C]Methyl-4-aminopyridine] | 0.94 ± 0.03 | ≤ 1 | ~90 | 1.28 ± 0.01 | 0.73 | 0.67 | 1.93 | 0.10 | not visible | 0.7 | ~0.035 | 4.67 | 4.68 | 3.61 | 3.78 | 43 | ≤ 3 | 
Cc1cnccc1N [3Me4AP, 3-methyl-4-aminopyridine] |  |  |  |  |  |  |  |  |  |  |  |  |  |  |  |  |  | 40
